According to ChEMBL document CHEMBL4825662 (J Med Chem, 2021):
Converted amounts (≈) assume the structure as drawn.

Assays:
[1] = Cmax in CD1 mouse at 5 mg/kg, po measured after 0.03 to 24 hrs by UHPLC-TOF method; format: ADME, organism-based; design: route oral, time upper 24 hrs, time lower 0.03 hrs, dose 5 mg/kg; details: in vivo
[2] = Cytotoxicity against human HepG2 cells by MTT assay; format: cell-based
Summary of the method: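 Viability was assessed by MTT after culture with compound at 0.01 nM to 100 μM, run in parallel with plaque reduction assays. Values are the average of at least two testing occasions.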

[3] = Tmax in Sprague-Dawley rat at 10 mg/kg, po measured after 0.02 to 24 hrs by UHPLC-TOF method; format: ADME, organism-based; details: Sprague-Dawley, in vivo, time 0.02-24 hrs, read-out: Tmax
[4] = tested on: Human orthopneumovirus; assay: Antiviral activity against Respiratory syncytial virus A2 infected in human Huh7 cells by Plaque reduction assay; format: functional, organism-based; details: A2, Huh-7
Summary of the method: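 Huh-7 cells were infected with RSV strain A2 in the presence of compound. Values are the average of at least two testing occasions.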

[5] = Half life in Sprague-Dawley rat at 10 mg/kg, po measured after 0.25 to 24 hrs by UHPLC-TOF method; format: ADME, organism-based; details: in vivo, time 0.25-24 hrs
[6] = Apparent permeability across apical to basolateral side in MDCK-MDR1 cells at 10 uM measured at 60 mins by LC-MS/MS analysis; format: ADME, cell-based, Canis lupus familiaris; details: dog, MDCK-MDR1
[7] = Intrinsic clearance in Sprague-Dawley rat liver microsomes preincubated followed by NADPH addition and measured up to 45 mins by LC-MS/MS analysis; format: ADME, Microsome
[8] = Volume of distribution at steady state in Sprague-Dawley rat at 1 mg/kg, iv administered […] measured after 0.02 to 24 hrs by tandem liquid chromatography/mass spectrometry; format: ADME, organism-based; details: in vivo, time 0.02-24 hrs, read-out: Vdss
Summary of the method: (§1)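 Male Sprague–Dawley rats (200–250 g), 3 per route. IV bolus at 1 mg/kg, 1 mg/mL in 40:60 dimethylacetamide/saline; oral gavage at 5 or 10 mg/kg, 5 mg/mL in 1% methyl cellulose, 0.1% Tween 80 in water. Serial blood at 0.02–24 h (ten points) into heparin, spun at 4 °C, plasma frozen; acetonitrile protein precipitation, ESI LC-MS/MS with matrix curve and internal standards.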

[9] = Half life in CD1 mouse at 1 mg/kg, iv measured after 0.03 to 24 hrs by UHPLC-TOF method; format: ADME, organism-based; details: in vivo, time 0.03-24 hrs
[10] = Clearance in CD1 mouse at 1 mg/kg, iv measured after 0.083 to 24 hrs by UHPLC-TOF method; format: ADME, organism-based; details: in vivo, time 0.083-24 hrs
[11] = Clearance in Sprague-Dawley rat at 1 mg/kg, iv administered […] measured after 0.02 to 24 hrs by tandem liquid chromatography/mass spectrometry; format: ADME, organism-based; details: in vivo, time 0.02-24 hrs
[12] = Thermodynamic solubility in PBS at 1 to 100 uM at pH 7.4 by HPLC-UV method; format: physicochemical; details: dose 1-100 µM, read-out: Therm_solubility
[13] = Volume of distribution at steady state in CD1 mouse at 1 mg/kg, iv measured after 0.083 to 24 hrs by UHPLC-TOF method; format: ADME, organism-based; details: in vivo, time 0.083-24 hrs, read-out: Vdss
Summary of the method: (§2)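 Male CD-1 mice, acclimatized and individually housed, dosed IV and PO as amorphous-solid suspension. Terminal cardiac-puncture blood into heparinized tubes on wet ice, centrifuged at 4 °C within 15 min; plasma snap-frozen at −20 °C. IV arm sampled 2 min–24 h, oral arm 5 min–24 h. Plasma analysed by UHPLC-quadrupole-TOF MS.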

[14] = Intrinsic clearance in Beagle dog liver microsomes preincubated followed by NADPH addition and measured up to 45 mins by LC-MS/MS analysis; format: ADME, Canis lupus familiaris, Microsome
[15] = Tmax in CD1 mouse at 5 mg/kg, po measured after 0.083 to 24 hrs by UHPLC-TOF method; format: ADME, organism-based; details: in vivo, time 0.083-24 hrs; summary of the method: as §2
[16] = Oral bioavailability in CD1 mouse at 5 mg/kg measured after 0.03 to 24 hrs by UHPLC-TOF method; format: ADME, organism-based; details: in vivo, time 0.03-24 hrs; summary of the method: as §2
[17] = Cmax in Sprague-Dawley rat at 10 mg/kg, po measured after 0.02 to 24 hrs by UHPLC-TOF method; format: ADME, organism-based; design: route oral, dose 10 mg/kg, time 0.02-24 hrs; details: in vivo
[18] = Intrinsic clearance in human liver microsomes preincubated followed by NADPH addition and measured up to 45 mins by LC-MS/MS analysis; format: ADME, Microsome
[19] = Oral bioavailability in Sprague-Dawley rat at 10 mg/kg administered via gavage measured after 0.02 to 24 hrs by tandem liquid chromatography/mass spectrometry; format: ADME, organism-based; details: in vivo, time 0.02-24 hrs; summary of the method: as §1
[20] = Cmax in Sprague-Dawley rat at 5 mg/kg, po administered via gavage measured after 0.02 to 24 hrs by tandem liquid chromatography/mass spectrometry; format: ADME, organism-based; design: route oral, dose 5 mg/kg, time upper 24 hrs, time lower 0.02 hrs; details: in vivo
Summary of the method: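 Male Sprague–Dawley rats weighing 200–250 g, 3 per route, were used. The i.v. bolus was 1 mg/kg at 1 mg/mL in 40:60 dimethylacetamide/saline. Oral gavage doses were 5 or 10 mg/kg at 5 mg/mL in 1% methyl cellulose with 0.1% Tween 80. Heparinized blood was taken at 0.02–24 h (ten time points). Plasma was analyzed by LC-MS/MS after acetonitrile precipitation.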

[21] = Efflux ratio of apparent permeability in MDCK-MDR1 cells at 10 uM measured at 60 mins by LC-MS/MS analysis; format: ADME, cell-based, Canis lupus familiaris; details: dog, MDCK-MDR1
[22] = Apparent permeability across basolateral side to apical side in MDCK-MDR1 cells at 10 uM measured at 60 mins by LC-MS/MS analysis; format: ADME, cell-based, Canis lupus familiaris; details: dog
[23] = Half life in CD1 mouse at 10 mg/kg, po measured after 0.083 to 24 hrs by UHPLC-TOF method; format: ADME, organism-based; details: in vivo, time 0.083-24 hrs
[24] = Half life in human liver microsomes preincubated followed by NADPH addition and measured up to 45 mins by LC-MS/MS analysis; format: ADME, Microsome
[25] = Protein binding in dog plasma assessed as unbound fraction at 5 uM by LC-MS/MS analysis based equilibrium dialysis method; format: ADME, cell-free, Canis lupus familiaris
[26] = Cmax in CD1 mouse at 10 mg/kg, po measured after 0.083 to 24 hrs by UHPLC-TOF method; format: ADME, organism-based; design: route oral, time 0.083-24 hrs, dose 10 mg/kg; details: in vivo
[27] = Tmax in CD1 mouse at 10 mg/kg, po measured after 0.083 to 24 hrs by UHPLC-TOF method; format: ADME, organism-based; details: in vivo, time 0.083-24 hrs; summary of the method: as §2
[28] = Intrinsic clearance in human hepatocytes at 3 uM assessed per million cells measured up to 60 mins by LC-MS/MS analysis; format: ADME, cell-based, Hepatocyte; details: read-out: CLH
[29] = Cmax in Beagle dog at 3 mg/kg, po measured after 0.03 to 24 hrs by UHPLC-TOF method; format: ADME, organism-based, Canis lupus familiaris; design: route oral, dose 3 mg/kg, time 0.03-24 hrs; details: in vivo
[30] = Half life in rat hepatocytes at 3 uM measured up to 60 mins by LC-MS/MS analysis; format: ADME, cell-based, Hepatocyte
[31] = Half life in Beagle dog at 0.3 mg/kg, iv measured after 0.03 to 24 hrs by UHPLC-TOF method; format: ADME, organism-based, Canis lupus familiaris; details: in vivo, time 0.03-24 hrs
Summary of the method: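 Dogs dosed IV as a suspension of amorphous solid. Serial blood at 2, 5, 15 min and 1, 2, 4, 8, 12, 24 h into heparinized tubes, centrifuged at 4 °C for 10 min at 3000g. Plasma snap-frozen and stored at −20 °C, then analysed by UHPLC-TOF.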

[32] = Tmax in Beagle dog at 3 mg/kg, […] by UHPLC-TOF method; format: ADME, organism-based, Canis lupus familiaris; details: in vivo, po
[33] = Half life in human hepatocytes at 3 uM measured up to 60 mins by LC-MS/MS analysis; format: ADME, cell-based, Hepatocyte
[34] = Half life in Beagle dog liver microsomes preincubated followed by NADPH addition and measured up to 45 mins by LC-MS/MS analysis
[35] = Intrinsic clearance in rat hepatocytes at 3 uM assessed per million cells measured up to 60 mins by LC-MS/MS analysis; format: ADME, cell-based, Hepatocyte; details: read-out: CLH
[36] = Protein binding in rat plasma assessed as unbound fraction at 5 uM by LC-MS/MS analysis based equilibrium dialysis method; format: ADME, cell-free
[37] = Oral bioavailability in CD1 mouse at 10 mg/kg measured after 0.03 to 24 hrs by UHPLC-TOF method; format: ADME, organism-based; details: in vivo, time 0.03-24 hrs; summary of the method: as §2
[38] = Oral bioavailability in Beagle dog at 3 mg/kg measured after 0.03 to 24 hrs by UHPLC-TOF method; format: ADME, organism-based, Canis lupus familiaris; details: in vivo, 3 mg/kg, time 0.03-24 hrs
Summary of the method: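 Dogs examined by a veterinary surgeon before each session, fed 2 h post-dose, water ad libitum, dosed as amorphous-solid suspension. Serial blood into heparinized tubes, centrifuged at 4 °C for 10 min at 3000g; plasma snap-frozen at −20 °C. IV sampling 2 min–24 h, oral 15 min–24 h. Plasma analysed by UHPLC-quadrupole-TOF MS.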

[39] = Protein binding in human plasma assessed as unbound fraction at 5 uM by LC-MS/MS analysis based equilibrium dialysis method; format: ADME, cell-free
[40] = Half life in Beagle dog hepatocytes at 3 uM assessed per million cells measured up to 60 mins by LC-MS/MS analysis; format: ADME, cell-based, Canis lupus familiaris, Hepatocyte
[41] = Intrinsic clearance in Beagle dog hepatocytes at 3 uM assessed per million cells measured up to 60 mins by LC-MS/MS analysis; format: ADME, cell-based, Canis lupus familiaris, Hepatocyte; details: read-out: CLH
[42] = Clearance in Beagle dog at 0.3 mg/kg, iv measured after 0.03 to 24 hrs by UHPLC-TOF method; format: ADME, organism-based, Canis lupus familiaris; details: in vivo, time 0.03-24 hrs
[43] = Half life in Beagle dog at 3 mg/kg, po measured after 0.03 to 24 hrs by UHPLC-TOF method; format: ADME, organism-based, Canis lupus familiaris; details: in vivo, time 0.03-24 hrs

SMILES: NCc1ccc2c(c1)nc(CN1C(=O)C3(CC3)c3cccc(F)c31)n2CCCC(F)(F)F
- Cmax [1]: 110 ng/mL
- CC50 [2]: > 25000 nM
- Tmax [3]: 2.1 h
- EC50 [4]: 2.3 nM
- half-life [5]: 0.8 h
- Papp A→B at 1 h, 10 µM [6]: 0.4 ×10⁻⁶ cm/s
- Microsomal intrinsic clearance [7]: 0.7 µL/min
- Vd [8]: 11 L/kg
- half-life [9]: 2.4 h
- clearance [10]: 76 mL/min/kg
- clearance [11]: 209 mL/min/kg
- solubility thermodynamic [12]: 1180 µM (≈ 526 µg/mL)
- Vd [13]: 11.3 L/kg
- intrinsic clearance [14]: 2 µL/min
- Tmax [15]: 2 h
- bioavailability [16]: 12.9%
- Cmax [17]: 44.3 ng/mL
- intrinsic clearance (CLint) [18]: 2.9 µL/min
- bioavailability [19]: 13.8%
- Cmax [20]: 44.3 ng/mL
- efflux ratio at 1 h, 10 µM [21]: 7.5
- Papp B→A at 1 h, 10 µM [22]: 2.7 ×10⁻⁶ cm/s

SMILES: NCc1ccc2c(c1)nc(CN1C(=O)C3(CC3)c3ccc(F)cc31)n2C1CCOCC1
- half-life [23]: 1.4 h
- CC50 [2]: > 25000 nM
- half-life [24]: 0.348 h
- fraction unbound at 5 µM [25]: 0.497
- EC50 [4]: 2.4 nM
- Cmax [26]: 450 ng/mL
- Tmax [27]: 1.7 h
- Papp A→B at 1 h, 10 µM [6]: 0.4 ×10⁻⁶ cm/s
- hepatocyte CLint at 3 µM [28]: 7.1 µL/min/1e6 cells
- Cmax [29]: 505 ng/mL
- half-life at 3 µM [30]: 1.02 h
- half-life [31]: 5.2 h
- Microsomal intrinsic clearance [7]: 5.2 µL/min
- Tmax [32]: 0.5 h
- half-life [9]: 1.7 h
- clearance [10]: 58 mL/min/kg
- solubility thermodynamic [12]: 1270 µM (≈ 534 µg/mL)
- half-life at 3 µM [33]: 3.28 h
- Vd [13]: 5.5 L/kg
- half-life [34]: 55.8 h
- hepatocyte CLint at 3 µM [35]: 21.2 µL/min/1e6 cells
- fraction unbound at 5 µM [36]: 0.399
- bioavailability [37]: 39.4%
- intrinsic clearance [14]: 0.4 µL/min
- F [38]: 163%
- intrinsic clearance (CLint) [18]: 66.4 µL/min
- fraction unbound at 5 µM [39]: 0.548
- half-life at 3 µM [40]: > 16.7 h
- hepatocyte CLint at 3 µM [41]: 0.8 µL/min/1e6 cells
- efflux ratio at 1 h, 10 µM [21]: 94
- clearance [42]: 19.2 mL/min/kg
- half-life [43]: 3.1 h
- Papp B→A at 1 h, 10 µM [22]: 40.6 ×10⁻⁶ cm/s
